# Data as given in PubChem BioAssay.
# Active and inactive are the calls of the source.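 Rule for the calls, unless noted: active = GFP response above 150% of the DMSO level; inconclusive = fewer than 70 events counted for a yeast strain; inactive = the rest.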
# Experiments:
# [1] = hit retest on RPL19A-GFP reporter strain – cell-based, S. cerevisiae, flow cytometry, cherry picks, mother/daughter gates, confirmation (AID 2270;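 active = GFP response below 50% of the DMSO control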); details: 3 h, at 10 µM, stronger effect = lower value, 100 = same GFP as DMSO wells
# [2] = yeast TOR pathway reporter LAP4-GFP change – cell-based, cherry picks, flow cytometry, mother/daughter gates, confirmation (AID 2271;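 active = GFP response above 150% of the DMSO control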;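 note: ratio of sample to DMSO plate mean so 100% equals DMSO level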); details: S. cerevisiae LAP4-GFP strain, 3 h, at 10 µM, stronger effect = higher value, 100 means same as DMSO control
# Outline: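 System: GFP-fusion yeast strain; Incubation: compound exposure 3 h at 30 °C, end-over-end rotation; Measured by: GFP by flow cytometry; Read-out: median GFP fluorescence as percent of plate-mean DMSO wells; Medium: synthetic complete (SC) yeast growth medium; Compound: single test-compound dose, 10 µM final; Benchmarks: DMSO-only negative wells, rapamycin 400 ng/mL positive wells.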
# [3] = TOR pathway reporter MEP2-GFP, retest of hits – S. cerevisiae, flow cytometry GFP, cherry picks, confirmation (AID 2272;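 active = GFP response above 150% of the DMSO control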;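 note: ratio of well signal to plate DMSO mean so 100% equals DMSO level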); details: S. cerevisiae MEP2-GFP strain, 3 h, at 10 µM, stronger effect = higher value
# [4] = yeast AGP1-GFP fluorescence change, single-dose – cell-based, flow cytometry, S. cerevisiae, cherry picks, confirmation (AID 2273);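 note: median GFP channel fluorescence over the whole cell population gate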; details: S. cerevisiae AGP1-GFP strain, 3 h, at 10 µM
# [5] = TOR pathway CIT2 reporter hit retest – S. cerevisiae, GFP fusion, cherry picks, mother/daughter gates, confirmation (AID 2274); details: S. cerevisiae CIT2-GFP strain, flow cytometry, 3 h, at 10 µM, stronger effect = higher value
# [6] = measured here: daughter cell gate
# [7] = measured here: mother cell gate
# [8] = measured here: daughter cell gate response
# [9] = measured here: mother cell gate response
SMILES,GFP response vs DMSO [1],"GFP response vs DMSO [1, 6]","GFP response vs DMSO [1, 7]",GFP response relative to DMSO [2],"GFP response relative to DMSO [2, 8]","GFP response relative to DMSO [2, 9]",GFP response vs DMSO [3],"GFP response, % of DMSO [4]","GFP response, % of DMSO [5]","GFP response, % of DMSO [5, 6]","GFP response, % of DMSO [5, 7]"
COc1ccc(Br)cc1/C=N/NC(=O)Cn1nnnc1N,99.2% (inactive),97.6%,103%,99.2% (inactive),97.6%,100%,109% (inactive),95.8% (inactive),104% (inactive),103%,106%
Cc1cc(=O)[nH]c(-n2nc(C)cc2C)n1,98% (inactive),99.1%,97.8%,101% (inactive),101%,100%,105% (inactive),99.8% (inactive),94.4% (inactive),97.4%,91.9%
O=C(CCCCCN1C(=O)c2cccc3cccc(c23)C1=O)N1CCOCC1,102% (inactive),101%,102%,102% (inactive),101%,103%,99% (inactive),99.8% (inactive),103% (inactive),101%,103%
O=C1ON=C(c2ccccc2)/C1=C\c1ccco1,101% (inactive),90.8%,87%,168% (active),143%,165%,124% (inactive),93.2% (inactive),82.2% (inactive),89.9%,70.8%
COc1ccc(NC(=O)C2CCN(S(=O)(=O)c3ccc(OC)c(OC)c3)CC2)c(OC)c1,90.6% (inactive),92%,89%,99.5% (inactive),99.1%,102%,107% (inactive),100% (inactive),103% (inactive),97.4%,105%
O=S(=O)(c1ccccc1)c1ncc(C(F)(F)F)cc1O,96.5% (inactive),98.4%,94.8%,97.7% (inactive),97.5%,99.5%,110% (inactive),104% (inactive),101% (inactive),99.3%,102%
O=C1c2ccsc2SCCN1Cc1ccc(F)cc1,97% (inactive),94.4%,100%,111% (inactive),110%,113%,90.5% (inactive),97.3% (inactive),100% (inactive),103%,89.5%
CCOC(=O)C(N)CSC1CC(=O)N(c2ccc(C(=O)OC)cc2)C1=O (stereo unspecified),98% (inactive),98.4%,98.7%,102% (inactive),102%,101%,100% (inactive),98.1% (inactive),98.3% (inactive),99.1%,97.3%
COc1ccc(CN2CN(C(C)C)CSC2=S)cc1,98.8% (inactive),96.7%,92.1%,112% (inactive),106%,107%,146% (inactive),107% (inactive),80.8% (inactive),80.1%,75.1%
CCc1noc(C)c1C(=O)Nc1nc(-c2ccc(Cl)cc2Cl)c(C)s1,98.8% (inactive),99.1%,98.8%,98.8% (inactive),99.3%,97.5%,99.5% (inactive),102% (inactive),96.4% (inactive),96.4%,94.5%
O=C1C2C3C=CC(C4CC34)C2C(=O)N1/N=C/c1ccc([N+](=O)[O-])o1 (stereo unspecified),101% (inactive),105%,95.8%,129% (inactive),122%,120%,106% (inactive),101% (inactive),107% (inactive),112%,100%
COc1ccc(-c2cc(=O)n(-c3nc4ccccc4[nH]3)[nH]2)cc1,98.6% (inactive),101%,99.3%,117% (inactive),119%,113%,103% (inactive),98% (inactive),95.9% (inactive),97.4%,94.4%
C=CCn1c(=O)c(C(=O)Nc2ccccc2O)c(O)c2ccccc21,99.8% (inactive),98.9%,101%,108% (inactive),106%,106%,105% (inactive),98.7% (inactive),104% (inactive),105%,102%
O=[N+]([O-])c1cc(C(F)(F)F)ccc1Sc1ccccn1,102% (inactive),101%,101%,97.4% (inactive),98.7%,98.3%,102% (inactive),99.2% (inactive),104% (inactive),103%,103%
CCCc1[nH]nc2c1C(c1ccc(Br)s1)C(C#N)=C(N)O2 (stereo unspecified),96.2% (inactive),96.7%,95.4%,137% (inactive),136%,137%,122% (inactive),105% (inactive),101% (inactive),101%,102%
O=[N+]([O-])c1ccccc1OCCOc1ccccc1[N+](=O)[O-],103% (inactive),101%,100%,106% (inactive),101%,101%,102% (inactive),106% (inactive),105% (inactive),103%,98.5%
Cc1cc(NC(=O)c2ccc3c(c2)OCCO3)ccc1NC(=O)c1cc2ccccc2o1,97.6% (inactive),99.5%,96.5%,89.4% (inactive),89.8%,91.3%,103% (inactive),93.2% (inactive),95.8% (inactive),97.6%,97.1%
O=Nc1c(O)c2ccccc2c2ccccc12,113% (inactive),109%,111%,114% (inactive),113%,119%,111% (inactive),104% (inactive),107% (inactive),106%,105%
COc1ccc(CC(=O)Oc2ccccc2C)cc1,98% (inactive),99.6%,98.3%,100% (inactive),97.9%,98.5%,102% (inactive),94.3% (inactive),96.4% (inactive),96.4%,95.6%
O=C(COc1ccccc1)N1CCN(c2ncnc3c2cnn3-c2ccccc2)CC1,98.7% (inactive),98.4%,98.6%,104% (inactive),102%,105%,101% (inactive),97.3% (inactive),98.6% (inactive),103%,98.2%
CC(C(=O)O)n1nc(-c2ccccc2)c2ccccc21 (stereo unspecified),97.8% (inactive),99.6%,95.3%,99.5% (inactive),101%,97.3%,99% (inactive),102% (inactive),102% (inactive),101%,101%
CCNC(=O)c1c(O)c2cccc3c2n(c1=O)CC3,103% (inactive),101%,103%,103% (inactive),101%,105%,94.7% (inactive),99% (inactive),98.8% (inactive),101%,98.1%
CCOC(=O)/C(=N\NC(=O)c1ccccc1)c1ccccc1,97.2% (inactive),95.7%,98.1%,107% (inactive),105%,106%,104% (inactive),96.5% (inactive),101% (inactive),100%,99.1%
CC(=O)c1cc(NC(=O)c2ccc(C)cc2)c(=O)oc1C,96.6% (inactive),97.5%,96%,105% (inactive),104%,104%,104% (inactive),94.3% (inactive),99.3% (inactive),100%,96.8%
CCOC(=O)CSC1=NC(=O)/C(=C/c2ccc(Br)cc2)S1,96.3% (inactive),86.3%,92.8%,161% (active),136%,170%,98.8% (inactive),103% (inactive),83.5% (inactive),77.8%,79.8%
Fc1cccc(Cl)c1Cn1ncc2ccccc21,97.6% (inactive),96.1%,96.3%,102% (inactive),99.1%,100%,99% (inactive),101% (inactive),97.3% (inactive),97.4%,96.8%
